Measured values reported in publication PMC7816766 (Journal of Medicinal Chemistry, 2020).
“Also recorded” adds a separate entry of the source.

How the values were obtained:
[1] = test system: MDA-MB-231 cells; experiment: Clonogenic; type: cell-based, human; details: treated once
Summary of the method: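 Cells were seeded as single-cell cultures at 250 cells per well. They were treated once the next day with test compound at 0–1 μM and cultured until large colonies were visible. Colonies were stained with crystal violet for 4 h and photographed. Data came from three independent determinations.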

[2] = test system: MDA-MB-231 or MDA-MB-468 cells; experiment: Cell viability/growth of breast cancer cells harboring active STAT3; type: cell-based, human; details: for viability, anchorage-dependent and independent growth, and colony formation: at 1 μM or less; for activity against breast cancer cells: up to 10 μM
[3] = test system: STAT3 DNA-binding activity in MDA-MB-468 cells; experiment: Constitutive STAT3 DNA-binding activity in treated breast cancer cells; type: cell-based, human; details: for constitutive STAT3 DNA-binding activity in cells: cells treated with 1–5 μM (BBI-608 0.5–5 μM, 2–3 h); for earliest time of inhibition of STAT3 DNA-binding activity in cells: MDA-MB-468
Summary of the method: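 MDA-MB-468 cells were treated with 5 μM test compound for 1–3 h; controls received 0.05% DMSO. Nuclear extracts of equal total protein were incubated with 33P-labelled hSIE probe (c-fos m67 variant) for 30 min at 30 °C. STAT3:DNA complexes were then resolved by EMSA. Results came from two to three independent determinations.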

[4] = test system: pY705STAT3; experiment: Immunoblotting for pY705STAT3 in treated breast cancer cells; type: cell-based, human; details: 1–5 μM, 0–24 h (BBI-608 0.5–5 μM, 2–3 h)
Summary of the method: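 Controls received 0.05% DMSO. Equal-protein RIPA whole-cell lysates were immunoblotted for pY705STAT3, STAT3 and tubulin. Results came from two to three independent determinations.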

[5] = target: STAT3 (Mus musculus, UniProt P42227); type: biochemical
Sequence of STAT3 (P42227 2-770 limits assumed): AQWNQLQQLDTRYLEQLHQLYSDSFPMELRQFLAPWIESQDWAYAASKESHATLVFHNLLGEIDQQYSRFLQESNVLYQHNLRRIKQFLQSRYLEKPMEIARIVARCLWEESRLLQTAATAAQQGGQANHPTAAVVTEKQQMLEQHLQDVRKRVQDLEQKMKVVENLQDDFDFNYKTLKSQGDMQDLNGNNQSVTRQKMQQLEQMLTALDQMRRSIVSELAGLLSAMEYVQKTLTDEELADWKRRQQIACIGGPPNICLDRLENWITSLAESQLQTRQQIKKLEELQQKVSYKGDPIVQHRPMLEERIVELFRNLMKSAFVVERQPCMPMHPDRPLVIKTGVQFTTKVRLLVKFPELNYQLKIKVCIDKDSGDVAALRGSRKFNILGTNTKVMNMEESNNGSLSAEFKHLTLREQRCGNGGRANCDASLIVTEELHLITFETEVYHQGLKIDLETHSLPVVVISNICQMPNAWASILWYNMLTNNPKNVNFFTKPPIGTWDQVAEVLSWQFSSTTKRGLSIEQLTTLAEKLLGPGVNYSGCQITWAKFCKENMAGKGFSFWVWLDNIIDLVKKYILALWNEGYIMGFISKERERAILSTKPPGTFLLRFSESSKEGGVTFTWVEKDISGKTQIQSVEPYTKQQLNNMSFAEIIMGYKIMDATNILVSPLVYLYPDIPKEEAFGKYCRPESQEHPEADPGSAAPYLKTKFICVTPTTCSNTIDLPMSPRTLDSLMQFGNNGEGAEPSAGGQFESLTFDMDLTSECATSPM

[6] = test system: STAT5:STAT5 homodimers; type: biochemical; details: 10 µM, MGFe probe (Fig. S6)
[7] = target: T1, STAT1:STAT1 homodimers (Mus musculus, UniProt P42225); type: biochemical; details: 10 µM, MGFe probe (Fig. S6)
T1 sequence (P42225 2-749 limits assumed): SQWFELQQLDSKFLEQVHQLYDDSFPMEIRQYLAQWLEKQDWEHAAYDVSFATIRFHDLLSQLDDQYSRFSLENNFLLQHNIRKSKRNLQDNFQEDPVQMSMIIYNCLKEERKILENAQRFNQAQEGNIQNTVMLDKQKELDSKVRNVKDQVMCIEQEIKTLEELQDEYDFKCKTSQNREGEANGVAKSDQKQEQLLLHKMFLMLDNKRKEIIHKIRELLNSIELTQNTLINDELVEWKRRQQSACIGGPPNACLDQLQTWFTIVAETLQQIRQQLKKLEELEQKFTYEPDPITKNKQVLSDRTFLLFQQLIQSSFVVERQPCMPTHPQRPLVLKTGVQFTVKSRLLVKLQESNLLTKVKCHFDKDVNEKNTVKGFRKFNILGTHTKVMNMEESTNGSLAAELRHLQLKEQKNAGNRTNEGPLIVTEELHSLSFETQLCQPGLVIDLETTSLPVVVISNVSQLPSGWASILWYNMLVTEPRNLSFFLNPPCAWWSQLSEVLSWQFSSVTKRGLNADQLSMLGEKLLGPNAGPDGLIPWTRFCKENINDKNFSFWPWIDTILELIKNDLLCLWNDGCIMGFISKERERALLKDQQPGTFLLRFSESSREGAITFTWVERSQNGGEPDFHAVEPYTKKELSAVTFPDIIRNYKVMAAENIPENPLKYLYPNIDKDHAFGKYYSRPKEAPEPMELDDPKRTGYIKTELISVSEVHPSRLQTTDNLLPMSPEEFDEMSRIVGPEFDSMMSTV

[8] = cited from earlier work
[9] = test system: MCF-7 cells; experiment: Cell growth by trypan blue exclusion/phase-contrast microscopy, MCF-7; type: cell-based, human; details: 2 μM
Summary of the method: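 Cells cultured in 6-well plates and treated once with 2 μM test compound. Every 24 h (up to 96 h), cells were harvested and viable cells counted by trypan blue exclusion under phase-contrast microscopy. Counts were plotted against treatment duration. Cells were grown in DMEM with 10% heat-inactivated FBS.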

[10] = test system: MDA-MB-231 cells; experiment: Cell growth by trypan blue exclusion/phase-contrast microscopy, MDA-MB-231; type: cell-based, human; details: 2 μM
[11] = test system: MCF-10A cells; experiment: CyQuant cell viability assay, MCF-10A; type: cell-based; details: Homo sapiens, 72 h, read-out: Cell viability EC50 MCF-10A
Summary of the method: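 Cells in 96-well plates were treated with test compound over a range of concentrations for 72 h, then assayed with CyQuant. Viability was normalised to control as % and plotted against concentration to derive EC50. Media: MCF-10A in DMEM/F12 with 5% horse serum, EGF, insulin and hydrocortisone; other lines in DMEM with 10% heat-inactivated FBS.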

[12] = test system: MDA-MB-231 cells; experiment: CyQuant cell viability assay, MDA-MB-231; type: cell-based; details: Homo sapiens, MDA-MB-231, 72 h, read-out: Cell viability EC50 MDA-MB-231

SMILES: COC(=O)c1ccc(N(Cc2cnc(C3CCCCC3)cn2)C(=O)[C@H]2CCN2S(=O)(=O)c2c(F)c(F)c(F)c(F)c2F)cc1O [Compound 7f]
- inhibition of colony formation ([1]; 0.5 μM): minimal to moderate inhibition of colony formation
- inhibition of colony formation ([1]; 1 μM): significant inhibition
- viability, anchorage-dependent and independent growth, and colony formation [2]: strongly inhibited

SMILES: CC(=O)c1cc2c(o1)C(=O)c1ccccc1C2=O [napabucasin, reference compound]
- constitutive STAT3 DNA-binding activity in cells [3]: weak to moderate effects
- pY705STAT3 in breast cancer cells [4]: weak to moderate effects
- direct effect on STAT3 activity in the DNA-binding assay/EMSA ([5]; up to 10 μM): minimal direct effect

SMILES: O=C(O)c1ccc(N(Cc2ccc(C3CCOCC3)cc2)C(=O)[C@H]2CCN2S(=O)(=O)c2c(F)c(F)c(F)c(F)c2F)cc1O [Compound 5g]
- effect on DNA-binding activity of STAT5:STAT5 homodimers [6]: minimal effect
- effect on DNA-binding activity of STAT1:STAT1 homodimers [7]: minimal effect

SMILES: CN(CC(=O)N(Cc1ccc(C2CCCCC2)cc1)c1ccc(C(=O)O)c(O)c1)S(=O)(=O)c1c(F)c(F)c(F)c(F)c1F [BP-1-102]
- cellular activities of parent lead compounds [8]: 10 to 20 µM

SMILES: CNC(=O)c1ccc(N(Cc2ccc(C3CCCCC3)cn2)C(=O)[C@H]2CCN2S(=O)(=O)c2c(F)c(F)c(F)c(F)c2F)cc1O [Compound 8q]
- cell growth MCF-7, trypan blue exclusion [9]: no effect
- earliest time of inhibition of STAT3 DNA-binding activity in cells [3]: 6 h
- constitutive STAT3 DNA-binding activity in cells [3]: inhibited to variable degrees
- pY705STAT3 in breast cancer cells [4]: inhibited pY705STAT3 in dose- and time-dependent manner
- inhibition of colony formation ([1]; 1 μM): does not show any inhibitory effect
- effect on DNA-binding activity of STAT5:STAT5 homodimers [6]: minimal effect
- cell growth MDA-MB-231, trypan blue exclusion [10]: good activity

SMILES: O=C(NO)c1ccc(N(Cc2ccc(C3CCCCC3)cc2)C(=O)[C@H]2CCN2S(=O)(=O)c2c(F)c(F)c(F)c(F)c2F)cc1O [Compound 8d]
- effect on DNA-binding activity of STAT5:STAT5 homodimers [6]: minimal effect
- effect on DNA-binding activity of STAT1:STAT1 homodimers [7]: minimal effect

SMILES: O=C(O)c1ccc(N(Cc2ccc(C3CCCCC3)nc2)C(=O)[C@H]2CCN2S(=O)(=O)c2c(F)c(F)c(F)c(F)c2F)cc1O [Compound 5m]
- effect on DNA-binding activity of STAT5:STAT5 homodimers [6]: minimal effect
- effect on DNA-binding activity of STAT1:STAT1 homodimers [7]: minimal effect

SMILES: O=C1NC(=O)c2cc(N(Cc3ccc(C4CCCCC4)cn3)C(=O)[C@H]3CCN3S(=O)(=O)c3c(F)c(F)c(F)c(F)c3F)ccc21 [Compound 9k]
- cell growth MCF-7, trypan blue exclusion [9]: no effect
- earliest time of inhibition of STAT3 DNA-binding activity in cells [3]: 0.083 h
- constitutive STAT3 DNA-binding activity in cells [3]: inhibited to variable degrees
- pY705STAT3 in breast cancer cells [4]: inhibited pY705STAT3 in dose- and time-dependent manner; also recorded: bounced back by 24 h
- inhibition of colony formation ([1]; 0.5 μM): minimal to moderate inhibition of colony formation
- inhibition of colony formation ([1]; 1 μM): significant inhibition
- viability, anchorage-dependent and independent growth, and colony formation [2]: strongly inhibited
- effect on DNA-binding activity of STAT5:STAT5 homodimers [6]: minimal effect
- cell growth MDA-MB-231, trypan blue exclusion [10]: strongly inhibited cell growth

SMILES: O=C(NO)c1ccc(N(Cc2ccc(C3CCCCC3)cc2)C(=O)[C@H]2CCN2S(=O)(=O)c2c(F)c(F)c(F)c(F)c2F)c(F)c1 [Compound 8f]
- effect on DNA-binding activity of STAT5:STAT5 homodimers [6]: minimal effect
- effect on DNA-binding activity of STAT1:STAT1 homodimers [7]: minimal effect

SMILES: O=C(O)c1ccc(N(Cc2ccc(C3CCCCC3)cc2)C(=O)[C@H]2CCN2S(=O)(=O)c2c(F)c(F)c(F)c(F)c2F)cc1O [Compound 5a, (R)-4-(N-(4-cyclohexylbenzyl)-1-((perfluorophenyl)sulfonyl)azetidine-2-carboxamido)-2-hydroxybenzoic acid]
- activity against breast cancer cells [2]: no activity

SMILES: COC(=O)c1ccc(N(Cc2cnc(C3CCCCC3)cn2)C(=O)[C@H]2CCN2S(=O)(=O)c2c(F)c(F)c(F)c(F)c2F)c(F)c1 [Compound 7e]
- inhibition of colony formation ([1]; 0.5 μM): minimal to moderate inhibition of colony formation
- inhibition of colony formation ([1]; 1 μM): near-complete inhibition
- viability, anchorage-dependent and independent growth, and colony formation [2]: strongly inhibited

SMILES: CN(CC(=O)N(Cc1ccc(C2CCCCC2)cc1)c1ccc(C(=O)NO)cc1)S(=O)(=O)c1c(F)c(F)c(F)c(F)c1F [SH5-07]
- cellular activities of parent lead compounds [8]: 3.8 µM

SMILES: COC(=O)c1ccc(N(Cc2ccc(C3CCCCC3)cc2)C(=O)[C@H]2CCN2S(=O)(=O)c2c(F)c(F)c(F)c(F)c2F)c(F)c1 [Compound 7b]
- EC50 [11]: 6 µM
- effect on DNA-binding activity of STAT5:STAT5 homodimers [6]: minimal effect
- effect on DNA-binding activity of STAT1:STAT1 homodimers [7]: minimal effect

SMILES: O=C(O)c1ccc(N(Cc2ccc(C3CCOCC3)nc2)C(=O)[C@H]2CCN2S(=O)(=O)c2c(F)c(F)c(F)c(F)c2F)cc1O [Compound 5n]
- effect on DNA-binding activity of STAT5:STAT5 homodimers [6]: minimal effect
- effect on DNA-binding activity of STAT1:STAT1 homodimers [7]: minimal effect

SMILES: O=C(O)c1ccc(N(Cc2ccc(C3CCCCC3)cc2)C(=O)C2CN(S(=O)(=O)c3c(F)c(F)c(F)c(F)c3F)C2)cc1O [Compound 5c]
- EMSA IC50 ([5]; STAT3:DNA complexes, hSIE probe, 30 min preincubation at room temperature): loss of activity

SMILES: CN(CC(=O)N(Cc1ccc(C2CCCCC2)cc1)c1ccc(C(=O)O)cc1)S(=O)(=O)c1c(F)c(F)c(F)c(F)c1F [SH4-54]
- cellular activities of parent lead compounds [8]: 4.5 µM

SMILES: O=C([C@H]1CCN1S(=O)(=O)c1c(F)c(F)c(F)c(F)c1F)N(Cc1ccc(C2CCCCC2)cc1)c1ccc(-c2nnn[nH]2)cc1 [Compound 6e]
- activity against breast cancer cells [2]: weak cellular activity
- EC50 [12]: > 10 µM

SMILES: O=C(NO)c1ccc(N(Cc2ccc(C3CCCCC3)cn2)C(=O)[C@H]2CCN2S(=O)(=O)c2c(F)c(F)c(F)c(F)c2F)c(F)c1 [Compound 8l]
- activity against breast cancer cells [2]: weakly active

SMILES: COC(=O)c1ccc(N(Cc2ccc(C3CCCCC3)nc2)C(=O)[C@H]2CCN2S(=O)(=O)c2c(F)c(F)c(F)c(F)c2F)cc1O [Compound 7c]
- EC50 [11]: 3.6 µM

SMILES: O=C(O)c1ccc(N(Cc2ccc(C3CCCC3)cc2)C(=O)[C@H]2CCN2S(=O)(=O)c2c(F)c(F)c(F)c(F)c2F)cc1O [Compound 5e]
- effect on DNA-binding activity of STAT5:STAT5 homodimers [6]: minimal effect
- effect on DNA-binding activity of STAT1:STAT1 homodimers [7]: minimal effect

SMILES: O=C(O)c1cc(F)c(N(Cc2ccc(C3CCCCC3)cc2)C(=O)[C@H]2CCN2S(=O)(=O)c2c(F)c(F)c(F)c(F)c2F)cc1O [Compound 5i]
- effect on DNA-binding activity of STAT5:STAT5 homodimers [6]: minimal effect
- effect on DNA-binding activity of STAT1:STAT1 homodimers [7]: minimal effect
